Columns and labels:
Adenosine receptor A1 = target: T1, Adenosine receptor A1 (Homo sapiens, UniProt P30542); test: Binding affinity for human adenosine A1 receptor by displacement of [3H]DPCPX
T1 sequence (P30542 whole entry): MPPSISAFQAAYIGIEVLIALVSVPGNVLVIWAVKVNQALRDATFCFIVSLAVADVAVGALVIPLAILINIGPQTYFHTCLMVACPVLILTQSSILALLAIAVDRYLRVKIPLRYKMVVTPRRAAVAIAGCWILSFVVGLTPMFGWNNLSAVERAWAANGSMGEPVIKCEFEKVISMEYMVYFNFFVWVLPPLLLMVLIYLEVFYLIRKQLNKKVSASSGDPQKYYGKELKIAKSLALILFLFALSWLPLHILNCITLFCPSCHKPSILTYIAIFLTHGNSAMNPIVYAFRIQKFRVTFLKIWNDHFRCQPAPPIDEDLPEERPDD
How it was run: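 Membranes from cells expressing recombinant human A1 receptor, pre-mixed with adenosine deaminase and SPA beads. Labelled with [3H]DPCPX (0.6 nM final) against 10 concentrations of competitor or buffer. Buffer: Tris-HCl 50 mM pH 7.4, NaCl 120 mM, KCl 5 mM, CaCl2 2 mM, MgCl2 10 mM. Xanthine amine congener defined non-specific binding. Incubated 60 min at room temperature, centrifuged, scintillation counted. Duplicates, at least two experiments; Ki given as mean.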

Adenosine receptor A2a [1] = target: T2, Adenosine receptor A2a (Homo sapiens, UniProt P29274); test: Binding affinity towards human recombinant adenosine A2A receptor by displacement of [3H]SCH-58261 radioligand.
[2] = pKa value was determined; format: physicochemical
Adenosine receptor A2a [3] = target: T2, Adenosine receptor A2a; test: Binding affinity for human adenosine A2A receptor by displacement of [3H]SCH-58,261; inactive
[4] = Medium permeability in parallel artificial membrane permeation assay; high; format: functional
Adenosine receptor A2a [5] = target: Adenosine receptor A2a (Rattus norvegicus, UniProt P30543); test: Binding affinity for rat adenosine A2A receptor by displacement of [3H]SCH-58261
[6] = Medium permeability in parallel artificial membrane permeation assay; medium; format: functional

Chain of Adenosine receptor A2a (Rattus norvegicus, UniProt P30543) (P30543 whole entry): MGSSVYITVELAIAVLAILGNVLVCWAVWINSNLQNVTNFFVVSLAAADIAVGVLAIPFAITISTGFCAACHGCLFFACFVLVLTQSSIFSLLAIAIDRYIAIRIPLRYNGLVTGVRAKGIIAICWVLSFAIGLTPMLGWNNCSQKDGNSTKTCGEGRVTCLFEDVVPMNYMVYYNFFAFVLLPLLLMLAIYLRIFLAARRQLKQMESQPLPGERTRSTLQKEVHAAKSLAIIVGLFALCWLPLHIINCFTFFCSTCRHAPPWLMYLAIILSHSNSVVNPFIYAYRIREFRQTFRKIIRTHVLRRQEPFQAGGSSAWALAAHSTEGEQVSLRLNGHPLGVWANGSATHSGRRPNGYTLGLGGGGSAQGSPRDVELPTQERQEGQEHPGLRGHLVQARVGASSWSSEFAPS
T2 sequence (P29274 whole entry): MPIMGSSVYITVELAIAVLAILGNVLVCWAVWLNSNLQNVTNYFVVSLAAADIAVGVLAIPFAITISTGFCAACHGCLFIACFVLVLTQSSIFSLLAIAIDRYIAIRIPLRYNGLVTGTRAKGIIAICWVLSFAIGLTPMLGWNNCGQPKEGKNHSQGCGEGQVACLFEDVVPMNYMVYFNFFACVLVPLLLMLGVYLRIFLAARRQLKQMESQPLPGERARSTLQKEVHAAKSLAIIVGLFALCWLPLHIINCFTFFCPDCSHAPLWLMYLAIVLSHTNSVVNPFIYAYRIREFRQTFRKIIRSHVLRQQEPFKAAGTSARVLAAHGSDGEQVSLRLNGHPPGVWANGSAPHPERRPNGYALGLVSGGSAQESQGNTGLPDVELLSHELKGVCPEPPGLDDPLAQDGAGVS

Structure (SMILES) | Ki (Adenosine receptor A2a [1]) | further results
c1cc(CN2CCCC2)cc(-c2n[nH]c(-c3ccc4c(c3)OCCO4)n2)c1 | 1000 nM | Ki (Adenosine receptor A1): 7600 nM
COc1cccc(-c2n[nH]c(CC3CCCCC3)n2)c1 | 700 nM | 
Cn1nc(-c2ccc(N=[N+]=[N-])cc2)nc1-c1cccc(CN2CC=CC2)c1 | 400 nM | Ki (Adenosine receptor A1): 7300 nM
S/C(Cc1ccccc1)=N\N=C\c1ccccc1 | > 5200 nM | 
COc1ccc(O)c(/C=N/N=C(\S)Cc2ccccc2)c1 | 20 nM | pKa [2]: 6.6
Cc1ccc(O)c(C2=NN(C(=S)Cc3ccccc3)CC2)c1 |  | Ki (Adenosine receptor A2a [3]): > 5.2 µM
COc1ccc(O)c(/C=N/NC(=O)Cc2ccccc2)c1 |  | pKa [2]: 2.9
COc1cccc(-c2n[nH]c(Cc3cccc(Br)c3)n2)c1 | 10 nM | Activity [4]: 1.9 10e-6·s cm-1; Ki (Adenosine receptor A2a [5]): 40 nM; Ki (Adenosine receptor A1): 100 nM
S/C(Cc1ccccc1)=N\N=C\c1cnc2ccccc2c1 | 2000 nM | 
O=[N+]([O-])c1ccc(O)c(/C=N/N=C(\S)Cc2ccccc2)c1 | 10 nM | 
Oc1ccccc1-c1n[nH]c(-c2ccccc2)n1 | 700 nM | 
COc1ccc(/C=N/N=C(\S)Cc2ccccc2)c(O)c1 | 100 nM | 
COc1cccc(O)c1/C=N/N=C(\S)Cc1ccccc1 | > 5200 nM | 
S/C(Cc1ccccc1)=N\N=C\c1ccc2ccccc2n1 | 1200 nM | 
COc1cccc(-c2n[nH]c(Cc3cccc(F)c3F)n2)c1 | 20 nM | Activity [4]: 3.8 10e-6·s cm-1; Ki (Adenosine receptor A2a [5]): 40 nM; Ki (Adenosine receptor A1): 900 nM
S/C(Cc1ccccc1)=N\N=C\c1ccccn1 | 100 nM | 
Oc1ccc(OC(F)(F)F)cc1/C=N/N=C(\S)Cc1ccccc1 | 1400 nM | 

Structure (SMILES) | Ki (Adenosine receptor A2a [1]) | further results
COc1cccc(-c2nc(Cc3ccc(C)c(C)c3)n[nH]2)c1 | 20 nM | Activity [4]: 0.9 10e-6·s cm-1; Ki (Adenosine receptor A2a [5]): 90 nM; Ki (Adenosine receptor A1): 1700 nM
COc1cccc(-c2nnc(Cc3ccc(Cl)c(Cl)c3)[nH]2)c1OC | 90 nM | 
COc1cccc(-c2n[nH]c(CCc3ccc(Cl)c(Cl)c3)n2)c1 | 1000 nM | Ki (Adenosine receptor A1): 1800 nM
COc1cccc(-c2nnc(CN3CCCCC3)[nH]2)c1 | > 5200 nM | 
COc1cccc(-c2n[nH]c(Cc3cccc([N+](=O)[O-])c3)n2)c1 | 80 nM | 
COc1cccc(-c2n[nH]c(Cc3ccccc3Br)n2)c1 | 20 nM | 
Clc1ccc(Cc2nnc(C3CCCNC3)[nH]2)cc1Cl (configuration not stated) | > 5200 nM | 
COc1cccc(/C=N/N=C(\S)Cc2ccccc2)c1O | 4700 nM | 
Clc1ccc(Cc2nnc(-c3cnccn3)[nH]2)cc1Cl | 60 nM | 
Clc1ccc(Cc2n[nH]c(-c3ccc4c(c3)OCO4)n2)cc1Cl | 100 nM | 
COc1cccc(-c2nnc(Cc3ccc(F)c(F)c3)[nH]2)c1 | 70 nM | 
COc1cc(/C=N/N=C(\S)Cc2ccccc2)c(O)c(OC)c1 | 4200 nM | 
COc1cccc(-c2n[nH]c(Cc3ccc(Cl)c(Cl)c3)n2)c1 | 40 nM | Ki (Adenosine receptor A1): 1900 nM
COc1cccc(-c2nnc(-c3ccc(Cl)c(Cl)c3)[nH]2)c1 | 700 nM | Ki (Adenosine receptor A1): 6100 nM
S/C(Cc1ccccc1)=N\N=C\c1cccnc1 | 5 nM | 
COc1cccc(-c2n[nH]c(Cc3ccc4ccccc4c3)n2)c1 | 100 nM | Activity [6]: 0.3 10e-6·s cm-1; Ki (Adenosine receptor A2a [5]): 400 nM; Ki (Adenosine receptor A1): 2500 nM
COc1ccc(O)c(/C=N/NS(=O)(=O)Cc2ccccc2)c1 |  | pKa [2]: 6.5

Source: ChEMBL document CHEMBL1147439, “Synthesis and SAR evaluation of 1,2,4-triazoles as A(2A) receptor antagonists” (Bioorg Med Chem Lett, 2004)
